From ChEMBL document CHEMBL1142136, “Contribution of target gene mutations and efflux to decreased susceptibility of Salmonella enterica serovar typhimurium to fluoroquinolones and other antimicrobials” (2007)
Converted amounts (≈) assume the structure as drawn.

How the values were obtained:
Format in all cases: functional, Salmonella enterica subsp. enterica serovar Typhimurium
Salmonella typhimurium [1] = assay: Antimicrobial activity against Salmonella enterica serovar Typhimurium S21 acrAB::Kan
Method in brief: (§1)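 MICs by automated broth microdilution panels, interpreted to CLSI broth microdilution standards. Ciprofloxacin additionally tested by agar dilution across 0.0075 to 128 μg/ml. Quality control strains: E. coli ATCC 25922 and 35218, Enterococcus faecalis ATCC 29212, S. aureus ATCC 29213, P. aeruginosa ATCC 27853. Test strains are kanamycin-marked deletion mutants of ground-beef isolate S21.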

Salmonella typhimurium [2] = assay: Antimicrobial activity against Salmonella enterica serovar Typhimurium CHS14 with GyrA D87G mutation
Method in brief: (§2)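 MICs measured by broth microdilution on the Sensititre automated system and interpreted by CLSI broth microdilution standards. Ciprofloxacin was also tested by agar dilution, widening the range to 0.0075–128 μg/ml. Quality control strains were E. coli ATCC 25922 and 35218, E. faecalis ATCC 29212, S. aureus ATCC 29213 and P. aeruginosa ATCC 27853.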

Salmonella typhimurium [3] = assay: Antimicrobial activity against Salmonella enterica serovar Typhimurium CHS18 with GyrA S38F mutation; method in brief: as §2
Salmonella typhimurium [4] = assay: Antimicrobial activity against Salmonella enterica serovar Typhimurium CHS14 gyrA+ with GyrA D87G mutation; method in brief: as §2
Salmonella typhimurium [5] = assay: Antimicrobial activity against Salmonella enterica serovar Typhimurium CHS18 gyrA+ with GyrA S38F mutation; method in brief: as §2
Salmonella typhimurium [6] = assay: Antimicrobial activity against Salmonella enterica serovar Typhimurium S21; method in brief: as §2
Salmonella typhimurium [7] = assay: Antimicrobial activity against Salmonella enterica serovar Typhimurium CHS38 with GyrA D87G mutation; method in brief: as §2
Salmonella typhimurium [8] = assay: Antimicrobial activity against Salmonella enterica serovar Typhimurium CHS18 acrAB::Kan with GyrA S38F mutation; method in brief: as §2
Salmonella typhimurium [9] = assay: Antimicrobial activity against Salmonella enterica serovar Typhimurium CS1 gyrA+ with GyrA S83F, D87N, ParC S80I mutation; method in brief: as §2
Salmonella typhimurium [10] = assay: Antimicrobial activity against Salmonella enterica serovar Typhimurium CS3 acrAB::Kan with GyrA S83F, D87N, ParC S80I mutation; method in brief: as §2
Salmonella typhimurium [11] = assay: Antimicrobial activity against Salmonella enterica serovar Typhimurium CHS14 tolC::Kan with GyrA D87G mutant; method in brief: as §2
Salmonella typhimurium [12] = assay: Antimicrobial activity against Salmonella enterica serovar Typhimurium S21-4 tolC::Kan with GyrA S83F, ParC S80I mutation; method in brief: as §2
Salmonella typhimurium [13] = assay: Antimicrobial activity against Salmonella enterica serovar Typhimurium CS3 with GyrA S83F, D87N, ParC S80I mutation; method in brief: as §2
Salmonella typhimurium [14] = assay: Antimicrobial activity against Salmonella enterica serovar Typhimurium CHS38 gyrA+ with GyrA D87G mutation; method in brief: as §2
Salmonella typhimurium [15] = assay: Antimicrobial activity against Salmonella enterica serovar Typhimurium CS9 gyrA+ with GyrA S83F, D87N, ParC S80I mutation; method in brief: as §2
Salmonella typhimurium [16] = assay: Antimicrobial activity against Salmonella enterica serovar Typhimurium CS9 tolC::Kan with GyrA S83F, D87N, ParC S80I mutation; method in brief: as §2
Salmonella typhimurium [17] = assay: Antimicrobial activity against Salmonella enterica serovar Typhimurium S21 gyrA+; method in brief: as §2
Salmonella typhimurium [18] = assay: Antimicrobial activity against Salmonella enterica serovar Typhimurium CHS14 acrAB::Kan with GyrA D87G mutation; method in brief: as §2
Salmonella typhimurium [19] = assay: Antimicrobial activity against Salmonella enterica serovar Typhimurium CS1 tolC::Kan with GyrA S83F, D87N, ParC S80I mutation; method in brief: as §2
Salmonella typhimurium [20] = assay: Antimicrobial activity against Salmonella enterica serovar Typhimurium CHS38 tolC::Kan with GyrA D87G mutation; method in brief: as §2
Salmonella typhimurium [21] = assay: Antimicrobial activity against Salmonella enterica serovar Typhimurium CS3 gyrA+ with GyrA S83F, D87N, ParC S80I mutation; method in brief: as §2
Salmonella typhimurium [22] = assay: Antimicrobial activity against Salmonella enterica serovar Typhimurium S21 tolC::Kan; method in brief: as §1
Salmonella typhimurium [23] = assay: Antimicrobial activity against Salmonella enterica serovar Typhimurium CHS18 tolC::Kan with GyrA S38F mutation; method in brief: as §2
Salmonella typhimurium [24] = assay: Antimicrobial activity against Salmonella enterica serovar Typhimurium CHS38 acrAB::Kan with GyrA D87G mutation; method in brief: as §2
Salmonella typhimurium [25] = assay: Antimicrobial activity against Salmonella enterica serovar Typhimurium CS3 tolC::Kan with GyrA S83F, D87N, parC S80I mutation; method in brief: as §2
Salmonella typhimurium [26] = assay: Antimicrobial activity against Salmonella enterica serovar Typhimurium CS1 acrAB::Kan with GyrA S83F, D87N, ParC S80I mutation; method in brief: as §2
Salmonella typhimurium [27] = assay: Antimicrobial activity against Salmonella enterica serovar Typhimurium CS9 acrAB::Kan with GyrA S83F, D87N, ParC S80I mutation; method in brief: as §2
Salmonella typhimurium [28] = assay: Antimicrobial activity against Salmonella enterica serovar Typhimurium CS1 with GyrA S83F, D87N, ParC S80I mutation; method in brief: as §2
Salmonella typhimurium [29] = assay: Antimicrobial activity against Salmonella enterica serovar Typhimurium CS9 with GyrA S83F, D87N, ParC S80I mutation; method in brief: as §2
Salmonella typhimurium [30] = assay: Antimicrobial activity against Salmonella enterica serovar Typhimurium S21-1 gyrA+; method in brief: as §2
Salmonella typhimurium [31] = assay: Antimicrobial activity against Salmonella enterica serovar Typhimurium S21-4 acrAB::Kan with GyrA S83F, ParC S80I mutation; method in brief: as §2
Salmonella typhimurium [32] = assay: Antimicrobial activity against Salmonella enterica serovar Typhimurium S21-2 with GyrA S83F, ParC S80I mutation; method in brief: as §2
Salmonella typhimurium [33] = assay: Antimicrobial activity against Salmonella enterica serovar Typhimurium S21-3 with GyrA S83F, ParC S80I mutation; method in brief: as §2
Salmonella typhimurium [34] = assay: Antimicrobial activity against Salmonella enterica serovar Typhimurium S21-4 gyrA+ with ParC S80I mutation; method in brief: as §2
Salmonella typhimurium [35] = assay: Antimicrobial activity against Salmonella enterica serovar Typhimurium S21-1 GyrA S83F mutant; method in brief: as §2
Salmonella typhimurium [36] = assay: Antimicrobial activity against Salmonella enterica serovar Typhimurium S21-2 gyrA+ with ParC S80I mutation; method in brief: as §2
Salmonella typhimurium [37] = assay: Antimicrobial activity against Salmonella enterica serovar Typhimurium S21-4 with GyrA S83F, ParC S80I mutation; method in brief: as §2
Salmonella typhimurium [38] = assay: Antimicrobial activity against Salmonella enterica serovar Typhimurium S21-3 gyrA+ with ParC S80I mutation; method in brief: as §2

## O=C(N[C@H](CO)[C@H](O)c1ccc([N+](=O)[O-])cc1)C(Cl)Cl [CHLORAMPHENICOL]
Salmonella typhimurium [1]
  MIC: < 2 µg/mL
Salmonella typhimurium [2]
  MIC: 8 µg/mL (≈ 24.8 µM)
Salmonella typhimurium [3]
  MIC: 8 µg/mL (≈ 24.8 µM)
Salmonella typhimurium [4]
  MIC: 8 µg/mL (≈ 24.8 µM)
Salmonella typhimurium [5]
  MIC: 4 µg/mL (≈ 12.4 µM)
Salmonella typhimurium [6]
  MIC: 8 µg/mL (≈ 24.8 µM)
Salmonella typhimurium [7]
  MIC: 32 µg/mL (≈ 99 µM)
Salmonella typhimurium [8]
  MIC: 2 µg/mL (≈ 6.19 µM)
Salmonella typhimurium [9]
  MIC: > 32 µg/mL
Salmonella typhimurium [10]
  MIC: > 32 µg/mL
Salmonella typhimurium [11]
  MIC: < 2 µg/mL
Salmonella typhimurium [12]
  MIC: 32 µg/mL (≈ 99 µM)
Salmonella typhimurium [13]
  MIC: > 32 µg/mL
Salmonella typhimurium [14]
  MIC: 32 µg/mL (≈ 99 µM)
Salmonella typhimurium [15]
  MIC: > 32 µg/mL
Salmonella typhimurium [16]
  MIC: > 32 µg/mL
Salmonella typhimurium [17]
  MIC: 8 µg/mL (≈ 24.8 µM)
Salmonella typhimurium [18]
  MIC: < 2 µg/mL
Salmonella typhimurium [19]
  MIC: > 32 µg/mL
Salmonella typhimurium [20]
  MIC: 4 µg/mL (≈ 12.4 µM)
Salmonella typhimurium [21]
  MIC: > 32 µg/mL
Salmonella typhimurium [22]
  MIC: < 2 µg/mL
Salmonella typhimurium [23]
  MIC: 2 µg/mL (≈ 6.19 µM)
Salmonella typhimurium [24]
  MIC: 4 µg/mL (≈ 12.4 µM)
Salmonella typhimurium [25]
  MIC: > 32 µg/mL
Salmonella typhimurium [26]
  MIC: > 32 µg/mL
Salmonella typhimurium [27]
  MIC: > 32 µg/mL
Salmonella typhimurium [28]
  MIC: > 32 µg/mL
Salmonella typhimurium [29]
  MIC: > 32 µg/mL
Salmonella typhimurium [30]
  MIC: > 32 µg/mL

## NC[C@H]1O[C@H](O[C@H]2[C@H](O)[C@@H](O[C@H]3O[C@H](CO)[C@@H](O)[C@H](N)[C@H]3O)[C@H](N)C[C@@H]2N)[C@H](O)[C@@H](O)[C@@H]1O [KANAMYCIN]
Salmonella typhimurium [1]
  MIC: > 64 µg/mL
Salmonella typhimurium [2]
  MIC: < 8 µg/mL
Salmonella typhimurium [3]
  MIC: 8 µg/mL (≈ 16.5 µM)
Salmonella typhimurium [4]
  MIC: > 64 µg/mL
Salmonella typhimurium [5]
  MIC: > 64 µg/mL
Salmonella typhimurium [6]
  MIC: < 8 µg/mL
Salmonella typhimurium [7]
  MIC: 8 µg/mL (≈ 16.5 µM)
Salmonella typhimurium [8]
  MIC: > 64 µg/mL
Salmonella typhimurium [9]
  MIC: > 64 µg/mL
Salmonella typhimurium [10]
  MIC: > 64 µg/mL
Salmonella typhimurium [11]
  MIC: > 64 µg/mL
Salmonella typhimurium [13]
  MIC: < 8 µg/mL
Salmonella typhimurium [14]
  MIC: > 64 µg/mL
Salmonella typhimurium [15]
  MIC: > 64 µg/mL
Salmonella typhimurium [16]
  MIC: > 64 µg/mL
Salmonella typhimurium [17]
  MIC: < 8 µg/mL
Salmonella typhimurium [18]
  MIC: > 64 µg/mL
Salmonella typhimurium [19]
  MIC: > 64 µg/mL
Salmonella typhimurium [20]
  MIC: > 64 µg/mL
Salmonella typhimurium [21]
  MIC: > 64 µg/mL
Salmonella typhimurium [31]
  MIC: > 64 µg/mL
Salmonella typhimurium [22]
  MIC: > 64 µg/mL
Salmonella typhimurium [23]
  MIC: > 64 µg/mL
Salmonella typhimurium [24]
  MIC: > 64 µg/mL
Salmonella typhimurium [25]
  MIC: > 64 µg/mL
Salmonella typhimurium [26]
  MIC: > 64 µg/mL
Salmonella typhimurium [27]
  MIC: > 64 µg/mL
Salmonella typhimurium [28]
  MIC: < 8 µg/mL
Salmonella typhimurium [29]
  MIC: < 8 µg/mL
Salmonella typhimurium [30]
  MIC: < 8 µg/mL

## CN(C)[C@@H]1C(O)=C(C(N)=O)C(=O)[C@@]2(O)C(O)=C3C(=O)c4c(O)cccc4[C@@](C)(O)[C@H]3C[C@@H]12 [TETRACYCLINE]
Salmonella typhimurium [32]
  MIC: > 32 µg/mL
Salmonella typhimurium [33]
  MIC: > 32 µg/mL
Salmonella typhimurium [1]
  MIC: < 4 µg/mL
Salmonella typhimurium [2]
  MIC: > 32 µg/mL
Salmonella typhimurium [3]
  MIC: 4 µg/mL (≈ 9 µM)
Salmonella typhimurium [34]
  MIC: > 32 µg/mL
Salmonella typhimurium [4]
  MIC: > 32 µg/mL
Salmonella typhimurium [5]
  MIC: 4 µg/mL (≈ 9 µM)
Salmonella typhimurium [6]
  MIC: < 4 µg/mL
Salmonella typhimurium [7]
  MIC: 32 µg/mL (≈ 72 µM)
Salmonella typhimurium [35]
  MIC: 32 µg/mL (≈ 72 µM)
Salmonella typhimurium [8]
  MIC: 4 µg/mL (≈ 9 µM)
Salmonella typhimurium [9]
  MIC: > 32 µg/mL
Salmonella typhimurium [10]
  MIC: > 32 µg/mL
Salmonella typhimurium [11]
  MIC: > 32 µg/mL
Salmonella typhimurium [12]
  MIC: 8 µg/mL (≈ 18 µM)
Salmonella typhimurium [13]
  MIC: > 32 µg/mL
Salmonella typhimurium [14]
  MIC: 32 µg/mL (≈ 72 µM)
Salmonella typhimurium [15]
  MIC: > 32 µg/mL
Salmonella typhimurium [36]
  MIC: > 32 µg/mL
Salmonella typhimurium [16]
  MIC: 32 µg/mL (≈ 72 µM)
Salmonella typhimurium [17]
  MIC: < 4 µg/mL
Salmonella typhimurium [18]
  MIC: > 32 µg/mL
Salmonella typhimurium [19]
  MIC: 32 µg/mL (≈ 72 µM)
Salmonella typhimurium [20]
  MIC: 16 µg/mL (≈ 36 µM)
Salmonella typhimurium [21]
  MIC: > 32 µg/mL
Salmonella typhimurium [22]
  MIC: < 4 µg/mL
Salmonella typhimurium [23]
  MIC: 4 µg/mL (≈ 9 µM)
Salmonella typhimurium [37]
  MIC: > 32 µg/mL
Salmonella typhimurium [24]
  MIC: 16 µg/mL (≈ 36 µM)
Salmonella typhimurium [38]
  MIC: > 32 µg/mL
Salmonella typhimurium [25]
  MIC: 32 µg/mL (≈ 72 µM)
Salmonella typhimurium [26]
  MIC: > 32 µg/mL
Salmonella typhimurium [27]
  MIC: > 32 µg/mL
Salmonella typhimurium [28]
  MIC: > 32 µg/mL
Salmonella typhimurium [29]
  MIC: > 32 µg/mL
Salmonella typhimurium [30]
  MIC: 32 µg/mL (≈ 72 µM)
